Hsp70 act – Hsp70 transcriptional activators, primary screen, cell-based, HeLa, Hsp70 promoter luciferase, luminescence, 10 µM | HeLa Hsp70 promoter luciferase reporter; scaled: vehicle 0, proteasome-inhibitor control 100% | activation, % at 10 µM | 200,000 compounds, 0.04% hits | AID 1203, 2008;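 active = activation above the mean across all tested compounds plus 3 SD, cutoff set per campaign, cut at about 5.5% in these data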;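 note: 100% = MG132 at 30 µM as the positive control and 0% = DMSO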
HSF-1 act – HSF-1 activators, primary screen, NIH3T3-HGL cells, MG132 stress, luminescence, single point | NIH3T3-HGL HSF-1 luciferase reporter, 8 h; 100% = twice DMSO control signal | activation, % at 9 µM | 300,000 compounds, 1.7% hits | AID 504408, 2011;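 active = mean replicate activation of at least 50% with a set share of replicates each reaching 50%; inconclusive = only one of those two conditions met; inactive = mean below 50% and too few replicates reaching it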;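 note: 0% = median of the neutral control wells and 100% = twice that signal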
HSF1 inh – HSF1 inhibitors in luciferase reporter cells, primary screen, cell-based, NIH3T3, luminescence; NIH3T3-HGL HSE-luciferase, MG132-induced, luminescence 8 h; hits give low values; activity change, negative = inhibition, % at 7.5 µM (by protocol); 300,000 compounds, 0.77% hits;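 active = more than half of replicate wells show activity change below -50%, luminescence cut by over half; inconclusive = some wells, but at most half, below -50%; inactive = no replicate well below -50%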;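 note: luciferase reports HSF-1 transcriptional activity via heat shock element; 0% = median of DMSO wells and -100% = zero luminescence signal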
T cruzi repl – inhibitors of intracellular T. cruzi growth, primary screen, luminescence, NIH3T3 host cells. T. cruzi beta-gal in NIH3T3, 90 h. inhibition, % (concentration not given with the values). 300,000 compounds, 1.4% hits. AID 1885, 2009;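 active = mean inhibition across valid replicates above about 55%, limit read from the data; inconclusive = mean below that limit but half or more replicates reach it; inactive = mean below it, under half of replicates reach it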;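 note: signal also drops with host cell toxicity which is not excluded here; 0% = plate median of DMSO wells and 100% = zero luminescence signal; higher percent means less beta-gal luminescence so fewer parasites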
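assay system = mouse NIH/3T3 fibroblasts infected with β-gal-expressing T. cruzi Tulahuen C4 | input = 5,000 NIH/3T3 host cells per well | buffer or medium = DMEM plus 2% FBS | timing = 3 h host attachment, then at least 90 h co-culture | measured by = GalScreen luminescence, 60 min | evaluation = luminescence reflecting intracellular parasite burden, expressed as percent inhibition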
Lmaj promast – Leishmania major promastigote growth inhibition, primary screen; Leishmania major promastigotes, resazurin fluorescence viability; inhibition, % at 10 µM; 200,000 compounds, 9% hits; AID 1063, 2008; in the data active = inhibition above about 50%;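 note: promastigotes grown with compound for 44 hours at 28 °C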
An asterisk follows results filed as active; ? = inconclusive; nt = not tested or not shown. This is one part of a sample in which hits are shown more often than they occur.

SMILES	Hsp70 act	HSF-1 act	HSF1 inh	T cruzi repl	Lmaj promast
CCOC(=O)c1c(C)oc2cc(Cl)c(O)c(CN(C)C)c12	nt	36.6	12.5	-18.5	nt
COC(=O)c1cc2c(ccn2-c2ccc(F)cc2)n1C(C)C	-0.4	1.9	2.0	27.1	0.0
CCOC(=O)N1CCN(CC(O)COc2cc(C)cc(C)c2)CC1 (stereo not given)	nt	-2.2	-5.2	6.8	nt
C=CCNCCOCCSc1ccc(Cl)cc1	-0.1	51.7*	20.8	39.2	98.9*
COc1ccc2oc(=O)c(-c3nc4ccccc4o3)cc2c1	0.1	0.8	3.3	-7.3	97.6*
Cc1ncc(CN2CCN(CCc3ccccc3)C(CCO)C2)s1 (stereo not given)	0.3	-9.4	-3.4	16.9	63.5*
C/C(=N\Nc1nc2ccccc2[nH]1)c1ccc(Cl)s1	-0.3	6.0	9.8	35.8	89.7*
Oc1cccc(-c2nc3ccc4ccccc4c3c3c2CCC3)c1	0.6	59.4*	37.0	29.2	43.8
O=C(O)CSc1cc(NS(=O)(=O)c2cccc([N+](=O)[O-])c2)c2ccccc2c1O	nt	-25.6	-4.3	-20.1	nt
Cc1nc2ccc(NC(=S)NC3CCCCC3)cc2nc1C	0.1	?	38.2	10.1	34.2
COc1ccc(S(=O)(=O)N2CCCN(CCC(=O)Nc3cccc(C(F)(F)F)c3)CC2)cc1	-0.5	nt	nt	nt	99.7*
Cc1[nH]c(=O)[nH]c(=O)c1/C=N/NC(=O)[C@H](C)N	nt	0.0	-3.7	-1.0	nt
Cc1ccc2[nH]c(=O)c(C(c3nnnn3CCc3ccccc3)N3CCOCC3)cc2c1 (stereo not given)	-0.4	15.5	0.9	-17.3	96.8*
Brc1ccc(OCc2nnnn2-c2ccccc2)cc1	-0.4	3.4	6.1	4.0	13.0
COc1ccc(N(C(=O)Cc2cccs2)C(C(=O)NC2CCCC2)c2ccncc2)cc1OC (stereo not given)	nt	0.3	12.9	3.1	nt
Cc1c(C(=O)N(C)c2ccc(Cl)cc2)cnn1-c1ccccc1	nt	18.7	11.6	-12.8	nt
CN1CCN(c2cc(C(F)(F)F)nc3ccc(F)cc23)CC1	nt	-5.4	-9.6	16.9	nt
O=C1Nc2ccccc2S/C1=C/NCc1ccccc1Cl	-0.3	13.4	-4.2	5.3	-4.8
O=C(Nc1ccccc1N1CCOCC1)c1cccc(NS(=O)(=O)c2ccc(F)c(F)c2)c1	-0.1	27.4	6.7	29.1	70.4*
CC1CCCN(C(=O)c2cc(S(=O)(=O)N3CCCCC3)c[nH]2)C1 (stereo not given)	nt	-2.1	-6.3	-10.3	nt
COc1cc(/C=N/NC(=O)Cn2ccc(C(F)(F)F)n2)cc(OC)c1OC	-0.3	0.5	-5.7	-4.0	-7.7
Cc1ccc(OCCOCCOc2cccc3cccnc23)c(Br)c1	0.1	76.6*	29.9	27.6	-1.0
O=C(CC1C(=O)NCCN1CC1CCCCC1)NCc1cccc(F)c1F (stereo not given)	-0.1	2.3	9.8	13.0	-6.5
CC1Sc2ccc(S(=O)(=O)CCC(=O)Nc3ccccn3)cc2NC1=O (stereo not given)	nt	-13.8	-4.6	-6.5	nt
O=C1CCC2S/C(=C/Nc3ccc(C(F)(F)F)cc3)C(=O)N12 (stereo not given)	-0.6	-72.2	-65.1*	-1.5	-4.0
SMILES	Hsp70 act	HSF-1 act	HSF1 inh	T cruzi repl	Lmaj promast
c1csc(-c2noc(CN3CCOCC3)n2)c1	nt	5.2	-4.4	-8.4	nt
COc1ccc(OC)c(/C=N/N(CCC#N)C2=NS(=O)(=O)c3ccccc32)c1	nt	-25.2	-8.2	15.5	nt
O=C(Nc1ccc(C(=O)O)cc1)/C(=C/c1cccc(Br)c1)NC(=O)c1ccco1	-0.1	10.3	-8.5	-14.0	-8.6
O=C1C2C3C=CC(C4CC34)C2C(=O)N1/N=C/c1ccc(-c2ccc(Cl)cc2[N+](=O)[O-])o1 (stereo not given)	-0.2	24.8	11.8	12.3	59.4*
COc1ccc(-n2nc(N)c(C(N)=O)n2)cc1	-0.3	8.6	4.2	-3.0	-6.6
COC(=O)C1=C(C)N(CCCC(=O)O)C(=O)NC1c1ccc(C#N)cc1 (stereo not given)	nt	-73.9	-66.4*	-9.1	nt
Cc1ccc(OCC(=O)NCC(=O)Nc2ccc(F)cc2)c([N+](=O)[O-])n1	-0.2	12.7	-12.7	-13.6	50.2*
CCc1cc(=O)oc2c(CNCc3ccccc3F)c(O)c(Cl)cc12	nt	64.5*	12.7	7.4	nt
COC(=O)[C@@H]1CC[C@H](C)[C@@H](c2ccc(C)cc2)N1C(=O)c1ccc(/C=N/OC[C@@H](O)[C@H]2O[C@@H]3OC(C)(C)O[C@@H]3[C@H]2O)cc1	-0.3	1.8	1.1	27.8	33.3

High-throughput results (PubChem)
